Source: ChEMBL document CHEMBL5360579, “Exploring the anticancer activity and the mechanism of action of pyrrolomycins F obtained by microwave-assisted total synthesis” (Eur J Med Chem, 2023)
Calls of active or inactive are those of the source. No cut-off for these calls is given here.

Assays:
MCF7 [1] = assay: Cytotoxicity against human MCF7 cells assessed as inhibition of cell proliferation incubated for 48 hrs by MTT assay; assay type: functional, cell-based; settings: MCF7, 48 h
How it was run: (§1)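 Cells kept in DMEM with 10% heat-inactivated FBS, penicillin/streptomycin, 37 °C, 5% CO2. Plated at 5×10^3 cells/well and left 24 h, then exposed 48 h to 80, 20, 5, 1.25, 0.31 and 0.078 µM (diluted from 5 mM DMSO stocks). MTT added for 2 h at 37 °C, formazan dissolved in DMSO, A570 read. Blank subtracted, viability taken relative to untreated cells. IC50 from a sigmoidal fit of % inhibition vs log concentration. Three experiments, each in triplicate.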

[2] = Cytotoxicity against hTERT-RPE1 cells assessed as inhibition of cell proliferation incubated for 48 hrs by MTT assay; assay type: toxicity, cell-based, TERT-RPE1; settings: human; how it was run: as §1
[3] = Selectivity index, ratio of IC50 for hTERT-RPE1 cells to IC50 for human HCT-116 cells; assay type: toxicity; settings: hTERT-RPE1 cells versus HCT-116 cells, read-out: Ratio IC50
How it was run: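 Ratio of the hTERT-RPE-1 MTT IC50 to the IC50 in HCT116 or MCF-7. Each IC50 comes from a 48 h MTT assay (0.078–80 µM, sigmoidal fit), three experiments in triplicate.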

HCT-116 [4] = assay: Induction of morphological changes in human HCT-116 cells assessed as reduction in cell clumps at 0.5 uM incubated for 48 hrs by inverted phase-contrast microscopic analysis; assay type: functional, cell-based
HCT-116 [5] = assay: Induction of morphological changes in human HCT-116 cells assessed as appearance of flattened cells at 0.5 uM incubated for 48 hrs by inverted phase-contrast microscopic analysis; assay type: functional, cell-based
MCF7 [6] = assay: Induction of morphological changes in human MCF7 cells assessed as appearance of flattened cells at 1 uM incubated for 48 hrs by inverted phase-contrast microscopic analysis; assay type: functional, cell-based
HCT-116 [7] = assay: Induction of morphological changes in human HCT-116 cells assessed as development of long elongations from filamentous protrusions resembling filopodia at 0.5 uM incubated for 48 hrs by inverted phase-contrast microscopic analysis; assay type: functional, cell-based
HCT-116 [8] = assay: Induction of morphological changes in human HCT-116 cells assessed as appearance of actin rich long elongations at 0.5 uM incubated for 48 hrs by rhodamine-phalloidin staining based fluorescence microscopic analysis; assay type: functional, cell-based
How it was run: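 HCT116 on coverslips, treated 48 h at 0.5 µM. Fixed in cold methanol 15 min, permeabilized 15 min in 0.1% Triton X-100/PBS. Stained with 0.165 µM rhodamine-phalloidin for 40 min in the dark at room temperature. Imaged at 640X.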

TERT-RPE1 = assay: Induction of morphological changes in hTERT-RPE1 cells at 5 uM incubated for 48 hrs by inverted phase-contrast microscopic analysis; assay type: toxicity, cell-based; settings: human, tert-rpe1, 48 h
HCT-116 [9] = assay: Induction of morphological changes in human HCT-116 cells assessed as appearance of flattened cells at 0.5 uM incubated for 48 hrs by scanning electron microscopic analysis; assay type: functional, cell-based
How it was run: (§2)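 HCT116 on coverslips, treated 48 h at 0.5 µM. Coverslips rinsed in PBS pH 7.4, fixed in 4% glutaraldehyde for 30 min at 4 °C, then imaged by scanning electron microscopy at 5000X and 20000X.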

HCT-116 [10] = assay: Induction of morphological changes in human HCT-116 cells assessed as neuronal sprouting at 0.5 uM incubated for 48 hrs by scanning electron microscopic analysis; assay type: functional, cell-based; how it was run: as §2
HCT-116 [11] = assay: Induction of morphological changes in human HCT-116 cells assessed as alteration in intercellular adhesion at 0.5 uM incubated for 48 hrs by scanning electron microscopic analysis; assay type: functional, cell-based; how it was run: as §2
HCT-116 [12] = assay: Induction of morphological changes in human HCT-116 cells assessed as leakage and perforation of cell membranes at 0.5 uM incubated for 48 hrs by scanning electron microscopic analysis; assay type: functional, cell-based; how it was run: as §2
HCT-116 [13] = assay: Induction of morphological changes in human HCT-116 cells assessed as appearance of long and thin filopodia at 0.5 uM incubated for 48 hrs by scanning electron microscopic analysis; assay type: functional, cell-based; how it was run: as §2
HCT-116 [14] = assay: Induction of morphological changes in human HCT-116 cells assessed as tunneling nanotubes formation at 0.5 uM incubated for 48 hrs by scanning electron microscopic analysis; assay type: functional, cell-based; how it was run: as §2
HCT-116 [15] = assay: Induction of apoptosis in human HCT-116 cells assessed as chromatin condensation at 0.5 uM incubated for 48 hrs by Hoechst 33342 staining based analysis; assay type: functional, cell-based
How it was run: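 HCT116 on coverslips at 5×10^4 cells/well, treated 48 h at 0.5 µM after 24 h attachment. PBS-washed, stained 10 min with Hoechst 33342 (final 1 µg/ml). Nuclei inspected at once by fluorescence microscopy at 640X for chromatin condensation and nuclear fragmentation.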

HCT-116 [16] = assay: Induction of autophagy in human HCT-116 cells assessed as effect on Atg-7 protein expression at 0.5 uM incubated for 48 hrs by Western blot analysis; assay type: functional, cell-based
HCT-116 [17] = assay: Inhibition of epithelial mesenchymal transition in human HCT-116 cells assessed as effect on E-cadherin protein expression at 0.5 uM incubated for 48 hrs by Western blot analysis; assay type: functional, cell-based
HCT-116 [18] = assay: Inhibition of epithelial mesenchymal transition in human HCT-116 cells assessed as effect on vimentin protein expression at 0.5 uM incubated for 48 hrs by Western blot analysis; assay type: functional, cell-based
HCT-116 [19] = assay: Upregulation of cofilin protein expression in human HCT-116 cells at 0.5 uM incubated for 48 hrs by Western blot analysis; assay type: functional, cell-based
HCT-116 [20] = assay: Induction of intracellular ROS generation in human HCT-116 cells at IC50 by DCFH-DA staining based analysis; assay type: functional, cell-based; settings: time 24-48 hrs, TDE = time-dependent effect
How it was run: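 HCT116 plated at 5×10^3 cells/well, grown overnight, then exposed 24 h or 48 h at the IC50 concentration. Loaded with 10 µM DCFH-DA for 30 min at 37 °C, medium swapped for PBS. Fluorescence read at ex 488/em 525 nm, normalized to cell number from a parallel MTT assay and to untreated cells. Triplicate, mean ±SD, Student's t-test.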

HCT-116 [21] = assay: Induction of cell death in human HCT-116 cells assessed as appearance of acidic vesicular organelles by measuring bright punctate dots in cytoplasm at 0.5 uM incubated for 48 hrs by acridine orange and ethidium bromide staining based fluorescence microscopic analysis; assay type: functional
How it was run: (§3)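 HCT116 on coverslips (5×10^4 cells/well), 24 h attachment, then exposed 48 h to 0.5 µM. PBS-washed and stained a few minutes with a 1:1 mix of acridine orange (100 µg/mL) and ethidium bromide (100 µg/mL). Viewed at once by fluorescence microscopy at 640X, scoring green vs orange nuclei and punctate cytoplasmic staining.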

HCT-116 [22] = assay: Induction of cell death in human HCT-116 cells assessed as appearance of neutral pH vacuoles originated from engulfment of extracellular fluid at 0.5 uM incubated for 48 hrs by acridine orange and ethidium bromide staining based fluorescence microscopic analysis; assay type: functional; how it was run: as §3
HCT-116 [23] = assay: Cytotoxicity against human HCT-116 cells assessed as reduction in colony formation treated for 48 hrs and measured after 10 days post last treatment by crystal violet staining based analysis; assay type: functional, cell-based; settings: dose 0.1-5 µM, time 9.0 day, in the assay text read “7 days” for “10 days”
How it was run: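 HCT116 seeded at 5×10^4 cells/well. After 24 h, treated 48 h at 0.1–0.5 and 5 µM, then grown a further 7 days. Fixed and stained 30 min with 6.0% glutaraldehyde plus 0.5% crystal violet, then washed. Dye taken up in 5% acetic acid and read at 592 nm.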

## O=C(c1cc(Br)ccc1O)c1[nH]c(Br)c(Cl)c1Br
MCF7 [1]
  IC50: 0.73 µM
[2]
  IC50 at 48 h: 86.6 µM
[3]
  selectivity ratio: ~100
HCT-116 [4]
  Activity: Active
HCT-116 [5]
  Activity: Active
MCF7 [6]
  Activity: Active
HCT-116 [7]
  Activity: Active
HCT-116 [8]
  Activity: Active
TERT-RPE1
  Activity: Non-Toxic
HCT-116 [9]
  Activity: Active
HCT-116 [10]
  Activity: Active
HCT-116 [11]
  Activity: Active
HCT-116 [12]
  Activity: Active
HCT-116 [13]
  Activity: Active
HCT-116 [14]
  Activity: Active
HCT-116 [15]
  Activity: inactive
HCT-116 [16]
  Activity: Active
HCT-116 [17]
  inhibition: inactive
HCT-116 [18]
  inhibition: inactive
HCT-116 [19]
  Activity: Active
HCT-116 [20]
  Activity: Tde
HCT-116 [21]
  Activity: Active
HCT-116 [22]
  Activity: Active
HCT-116 [23]
  Activity: Dose-Dependent Effect

## O=C(c1cc(Br)ccc1O)c1[nH]c(Br)c(Br)c1Br
MCF7 [1]
  IC50: 0.61 µM
[2]
  IC50 at 48 h: 62.8 µM
[3]
  selectivity ratio: ~100
HCT-116 [4]
  Activity: Active
HCT-116 [5]
  Activity: Active
MCF7 [6]
  Activity: Active
HCT-116 [7]
  Activity: Active
HCT-116 [8]
  Activity: Active
TERT-RPE1
  Activity: Non-Toxic
HCT-116 [9]
  Activity: Active
HCT-116 [10]
  Activity: Active
HCT-116 [11]
  Activity: Active
HCT-116 [12]
  Activity: Active
HCT-116 [13]
  Activity: Active
HCT-116 [14]
  Activity: Active
HCT-116 [15]
  Activity: inactive
HCT-116 [16]
  Activity: Active
HCT-116 [17]
  inhibition: inactive
HCT-116 [18]
  inhibition: inactive
HCT-116 [19]
  Activity: Active
HCT-116 [20]
  Activity: Tde
HCT-116 [21]
  Activity: Active
HCT-116 [22]
  Activity: Active
HCT-116 [23]
  Activity: Dose-Dependent Effect

## O=C(c1cc(Br)cc(Br)c1O)c1[nH]c(Br)c(Br)c1Br
MCF7 [1]
  IC50: 1.2 µM
[2]
  IC50 at 48 h: 57.7 µM
HCT-116 [4]
  Activity: Active
HCT-116 [5]
  Activity: Active
MCF7 [6]
  Activity: Active
HCT-116 [7]
  Activity: Active
HCT-116 [8]
  Activity: Active
TERT-RPE1
  Activity: Non-Toxic
HCT-116 [9]
  Activity: Active
HCT-116 [10]
  Activity: Active
HCT-116 [11]
  Activity: Active
HCT-116 [12]
  Activity: Active
HCT-116 [13]
  Activity: Active
HCT-116 [14]
  Activity: Active
HCT-116 [15]
  Activity: inactive
HCT-116 [17]
  inhibition: inactive
HCT-116 [18]
  inhibition: inactive
HCT-116 [19]
  Activity: Active
HCT-116 [20]
  Activity: Tde
HCT-116 [21]
  Activity: Active
HCT-116 [22]
  Activity: Active

## O=C(c1cc(Br)ccc1O)c1[nH]c(Cl)c(Br)c1Br
MCF7 [1]
  IC50: 0.65 µM
[2]
  IC50 at 48 h: 61.5 µM
[3]
  selectivity ratio: ~100
HCT-116 [4]
  Activity: Active
HCT-116 [5]
  Activity: Active
MCF7 [6]
  Activity: Active
HCT-116 [7]
  Activity: Active
HCT-116 [8]
  Activity: Active
TERT-RPE1
  Activity: Non-Toxic
HCT-116 [9]
  Activity: Active
HCT-116 [10]
  Activity: Active
HCT-116 [11]
  Activity: Active
HCT-116 [12]
  Activity: Active
HCT-116 [13]
  Activity: Active
HCT-116 [14]
  Activity: Active
HCT-116 [15]
  Activity: inactive
HCT-116 [16]
  Activity: Active
HCT-116 [17]
  inhibition: inactive
HCT-116 [18]
  inhibition: inactive
HCT-116 [19]
  Activity: Active
HCT-116 [20]
  Activity: Tde
HCT-116 [21]
  Activity: Active
HCT-116 [22]
  Activity: Active
HCT-116 [23]
  Activity: Dose-Dependent Effect

## O=C(c1cc(Br)ccc1O)c1[nH]c(Cl)c(Cl)c1Br
MCF7 [1]
  IC50: 1.21 µM
[2]
  IC50 at 48 h: 175 µM
[3]
  selectivity ratio: ~100
HCT-116 [4]
  Activity: Active
HCT-116 [5]
  Activity: Active
MCF7 [6]
  Activity: Active
HCT-116 [7]
  Activity: Active
HCT-116 [8]
  Activity: Active
TERT-RPE1
  Activity: Non-Toxic
HCT-116 [9]
  Activity: Active
HCT-116 [10]
  Activity: Active
HCT-116 [11]
  Activity: Active
HCT-116 [12]
  Activity: Active
HCT-116 [13]
  Activity: Active
HCT-116 [14]
  Activity: Active
HCT-116 [15]
  Activity: inactive
HCT-116 [16]
  Activity: Active
HCT-116 [17]
  inhibition: inactive
HCT-116 [18]
  inhibition: inactive
HCT-116 [19]
  Activity: Active
HCT-116 [20]
  Activity: Tde
HCT-116 [21]
  Activity: Active
HCT-116 [22]
  Activity: Active
HCT-116 [23]
  Activity: Dose-Dependent Effect
